Experimental data taken from ChEMBL document CHEMBL1152649, “Synthesis, cytotoxicity and human telomerase inhibition activities of a series of 1,2-heteroannelated anthraquinones and anthra[1,2-d]imidazole-6,11-dione homologues” (2009).
Active and inactive are the calls of the source. The rule behind the calls is not given here.

Assays:
[1] = molecular target: Telomerase reverse transcriptase (Homo sapiens) (UniProt O14746); assay: Inhibition of TERT in human H1299 cells assessed as residual transcriptional activity at 10 uM after 24 hrs by SEAP reporter gene assay; values are per cent of control
Telomerase reverse transcriptase (Homo sapiens), sequence (O14746 whole entry): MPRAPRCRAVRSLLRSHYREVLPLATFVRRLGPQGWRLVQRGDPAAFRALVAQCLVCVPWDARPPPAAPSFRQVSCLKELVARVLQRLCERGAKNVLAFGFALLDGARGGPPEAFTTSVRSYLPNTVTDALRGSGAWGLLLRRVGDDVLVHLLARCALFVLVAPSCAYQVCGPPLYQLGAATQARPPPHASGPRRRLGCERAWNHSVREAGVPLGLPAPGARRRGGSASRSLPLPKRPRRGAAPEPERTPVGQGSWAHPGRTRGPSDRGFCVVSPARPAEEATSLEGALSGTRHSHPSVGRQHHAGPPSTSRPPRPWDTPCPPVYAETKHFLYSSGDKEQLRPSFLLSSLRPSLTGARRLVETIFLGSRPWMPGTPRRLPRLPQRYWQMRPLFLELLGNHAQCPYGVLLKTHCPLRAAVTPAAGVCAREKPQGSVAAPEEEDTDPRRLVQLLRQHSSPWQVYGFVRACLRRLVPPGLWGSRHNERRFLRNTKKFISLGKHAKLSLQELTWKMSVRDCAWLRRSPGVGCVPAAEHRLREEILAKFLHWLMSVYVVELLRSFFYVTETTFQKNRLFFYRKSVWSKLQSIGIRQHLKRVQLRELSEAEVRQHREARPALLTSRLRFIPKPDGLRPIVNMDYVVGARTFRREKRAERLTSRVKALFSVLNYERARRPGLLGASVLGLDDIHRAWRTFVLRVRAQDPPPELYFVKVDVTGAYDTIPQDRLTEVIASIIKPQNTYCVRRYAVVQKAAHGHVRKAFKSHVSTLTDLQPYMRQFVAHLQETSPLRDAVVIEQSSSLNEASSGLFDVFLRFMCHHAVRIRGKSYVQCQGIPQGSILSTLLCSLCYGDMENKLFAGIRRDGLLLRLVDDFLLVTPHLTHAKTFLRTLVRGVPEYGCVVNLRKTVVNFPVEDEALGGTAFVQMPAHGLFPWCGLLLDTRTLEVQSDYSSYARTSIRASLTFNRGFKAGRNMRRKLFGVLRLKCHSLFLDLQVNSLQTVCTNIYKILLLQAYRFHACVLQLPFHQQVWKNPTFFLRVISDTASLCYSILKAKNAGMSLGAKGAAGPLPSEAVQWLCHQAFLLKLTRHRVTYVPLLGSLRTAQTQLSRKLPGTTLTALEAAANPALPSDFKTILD

NCI/ADR-RES = assay: Antiproliferative activity against human NCI/ADR-RES cells assessed as cell growth at 10 uM; type: functional; settings: read-out: Activity
Outline: (§1)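 NCI 60 cell line panel, single-dose screen (10^-5 M) run by the developmental therapeutics program protocol. Results are given as growth percent of treated cells relative to untreated control cells for each line.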

NCI-H522 = assay: Antiproliferative activity against human NCI-H522 cells assessed as cell growth at 10 uM; type: functional; settings: read-out: Activity
Outline: as §1

OVCAR-5 = assay: Antiproliferative activity against human OVCAR5 cells assessed as cell growth at 10 uM; type: functional; settings: read-out: Activity
Outline: as §1

HCT-116 = assay: Antiproliferative activity against human HCT116 cells assessed as cell growth at 10 uM; type: functional; settings: read-out: Activity
Outline: as §1

Malme-3M = assay: Antiproliferative activity against human MALME-3M cells assessed as cell growth at 10 uM; type: functional; settings: read-out: Activity
Outline: as §1

HCC 2998 = assay: Antiproliferative activity against human HCC2998 cells assessed as cell growth at 10 uM; type: functional; settings: read-out: Activity
Outline: as §1

M14 = assay: Antiproliferative activity against human M14 cells assessed as cell growth at 10 uM; type: functional; settings: read-out: Activity
Outline: as §1

U-251 = assay: Antiproliferative activity against human U251 cells assessed as cell growth at 10 uM; type: functional; settings: read-out: Activity
Outline: (§2)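 NCI 60 cell line panel, single dose (10^-5 M), run per the Developmental Therapeutics Program protocol (one dose mean graph). Each result is the growth percentage of treated cells relative to untreated control cells.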

TK-10 = assay: Antiproliferative activity against human TK10 cells assessed as cell growth at 10 uM; type: functional; settings: read-out: Activity
Outline: as §2

[2] = Cytotoxicity against human H1299 cells at 10 uM after 48 hrs by MTT assay; type: functional; settings: NCI-H1299, 48 h
Outline: (§3)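 H1299 non-small cell lung cancer cells were grown in RPMI 1640 with 10% FBS, penicillin and streptomycin at 37 °C under 5% CO2. About 2 × 10³ cells per well were seeded and left 24 h. Compounds were dissolved fresh in DMSO, diluted into complete medium and applied for 48 h. MTT was then added for 4 h at 37 °C, followed by lysis buffer (20% SDS, 50% DMF) for 16 h, and absorbance was read at 550 nm.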

[3] = molecular target: Telomerase reverse transcriptase (Homo sapiens) (UniProt O14746); assay: Inhibition of TERT in human H1299 cells assessed as residual transcriptional activity at 1 uM after 24 hrs by SEAP reporter gene assay; values are per cent of control
LOX IMVI = assay: Antiproliferative activity against human LOXIMVI cells assessed as cell growth at 10 uM; type: functional; settings: read-out: Activity
Outline: as §1

[4] = Cytotoxicity against human H1299 cells at 100 uM after 48 hrs by MTT assay; type: functional; settings: NCI-H1299, 48 h
Outline: as §3

SK-MEL-28 = assay: Antiproliferative activity against human SK-MEL-28 cells assessed as cell growth at 10 uM; type: functional; settings: read-out: Activity
Outline: as §1

SNB-19 = assay: Antiproliferative activity against human SNB19 cells assessed as cell growth at 10 uM; type: functional; settings: read-out: Activity
Outline: as §1

HL-60(TB) = assay: Antiproliferative activity against human HL-60(TB) cells assessed as cell growth at 10 uM; type: functional; settings: read-out: Activity
Outline: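 NCI Developmental Therapeutics Program 60-cell-line one-dose screen at 10^-5 M. Readout is growth percentage of treated cells relative to untreated control cells.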

[5] = Cytotoxicity against human H1299 cells at 1 uM after 48 hrs by MTT assay; type: functional; settings: NCI-H1299, 48 h
Outline: as §3

[6] = Antiproliferative activity against human Hs 578T cells assessed as cell growth at 10 uM; type: functional; settings: read-out: Activity
Outline: as §1

UO-31 = assay: Antiproliferative activity against human UO31 cells assessed as cell growth at 10 uM; type: functional; settings: read-out: Activity
Outline: as §2

OVCAR-8 = assay: Antiproliferative activity against human OVCAR8 cells assessed as cell growth at 10 uM; type: functional; settings: read-out: Activity
Outline: as §1

OVCAR-4 = assay: Antiproliferative activity against human OVCAR4 cells assessed as cell growth at 10 uM; type: functional; settings: read-out: Activity
Outline: as §1

SF-539 = assay: Antiproliferative activity against human SF539 cells assessed as cell growth at 10 uM; type: functional; settings: read-out: Activity
Outline: as §1

SF-268 = assay: Antiproliferative activity against human SF268 cells assessed as cell growth at 10 uM; type: functional; settings: read-out: Activity
Outline: as §1

EKVX = assay: Antiproliferative activity against human EKVX cells assessed as cell growth at 10 uM; type: functional; settings: read-out: Activity
Outline: as §1

UACC-257 = assay: Antiproliferative activity against human UACC257 cells assessed as cell growth at 10 uM; type: functional; settings: read-out: Activity
Outline: as §2

MDA-MB-231 = assay: Antiproliferative activity against human MDA-MB-231 cells assessed as cell growth at 10 uM; type: functional; settings: read-out: Activity
Outline: as §1

A498 = assay: Antiproliferative activity against human A498 cells assessed as cell growth at 10 uM; type: functional; settings: read-out: Activity
Outline: as §1

NCI-H226 = assay: Antiproliferative activity against human NCI-H226 cells assessed as cell growth at 10 uM; type: functional; settings: read-out: Activity
Outline: as §1

T47D = assay: Antiproliferative activity against human T47D cells assessed as cell growth at 10 uM; type: functional; settings: read-out: Activity
Outline: as §2

SF-295 = assay: Antiproliferative activity against human SF295 cells assessed as cell growth at 10 uM; type: functional; settings: read-out: Activity
Outline: as §1

OVCAR-3 = assay: Antiproliferative activity against human OVCAR-3 cells assessed as cell growth at 10 uM; type: functional; settings: read-out: Activity
Outline: as §1

SNB-75 = assay: Antiproliferative activity against human SNB75 cells assessed as cell growth at 10 uM; type: functional; settings: read-out: Activity
Outline: as §2

[7] = molecular target: Telomerase reverse transcriptase (Homo sapiens) (UniProt O14746); assay: Inhibition of telomerase in human H1299 cells up to 100 uM by TRAP assay; type: cell-based
Outline: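 PCR-based telomeric repeat amplification protocol (TRAP). The telomerase source was total lysate of H1299 lung cancer cells, with protein measured against BSA standards. Controls were extract without inhibitor and RNase A-treated extract.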

UACC-62 = assay: Antiproliferative activity against human UACC62 cells assessed as cell growth at 10 uM; type: functional; settings: read-out: Activity
Outline: as §2

CCRF-CEM = assay: Antiproliferative activity against human CCRF-CEM cells assessed as cell growth at 10 uM; type: functional; settings: read-out: Activity
Outline: as §1

A549 = assay: Antiproliferative activity against human A549 cells assessed as cell growth at 10 uM; type: functional; settings: read-out: Activity
Outline: as §1

SK-MEL-2 = assay: Antiproliferative activity against human SK-MEL-2 cells assessed as cell growth at 10 uM; type: functional; settings: read-out: Activity
Outline: as §1

HT-29 = assay: Antiproliferative activity against human HT-29 cells assessed as cell growth at 10 uM; type: functional; settings: read-out: Activity
Outline: as §1

HCT-15 = assay: Antiproliferative activity against human HCT15 cells assessed as cell growth at 10 uM; type: functional; settings: read-out: Activity
Outline: as §1

COLO 205 = assay: Antiproliferative activity against human COLO205 cells assessed as cell growth at 10 uM; type: functional; settings: read-out: Activity
Outline: as §1

SN12C = assay: Antiproliferative activity against human SN12C cells assessed as cell growth at 10 uM; type: functional; settings: read-out: Activity
Outline: as §1

MOLT-4 = assay: Antiproliferative activity against human MOLT4 cells assessed as cell growth at 10 uM; type: functional; settings: read-out: Activity
Outline: as §1

DU-145 = assay: Antiproliferative activity against human DU145 cells assessed as cell growth at 10 uM; type: functional; settings: read-out: Activity
Outline: as §1

## CC1(C)Nc2ccc3c(c2N1)C(=O)c1ccccc1C3=O
[1]
  residual activity: 73%
NCI/ADR-RES
  growth at 10 µM: 103%
NCI-H522
  growth at 10 µM: 38.9%
OVCAR-5
  growth at 10 µM: 96.5%
HCT-116
  growth at 10 µM: 54.7%
Malme-3M
  growth at 10 µM: 155%
HCC 2998
  growth at 10 µM: 137%
M14
  growth at 10 µM: 83.7%
U-251
  growth at 10 µM: 87.8%
TK-10
  growth at 10 µM: 62.4%
[2]
  viability at 10 µM: 93%
[3]
  residual activity: 96%
LOX IMVI
  growth at 10 µM: 61.9%
[4]
  viability at 100 µM: 31%
SK-MEL-28
  growth at 10 µM: 129%
SNB-19
  growth at 10 µM: 94.3%
HL-60(TB)
  growth at 10 µM: 129%
[5]
  viability at 1 µM: 98%
[6]
  growth at 10 µM: 68.4%
UO-31
  growth at 10 µM: 30.6%
OVCAR-8
  growth at 10 µM: 90.2%
OVCAR-4
  growth at 10 µM: 80.1%
SF-539
  growth at 10 µM: 93.6%
SF-268
  growth at 10 µM: 90.2%
EKVX
  growth at 10 µM: 63.1%
UACC-257
  growth at 10 µM: 118%
MDA-MB-231
  growth at 10 µM: 72.9%
A498
  growth at 10 µM: 80.6%
NCI-H226
  growth at 10 µM: 89.7%
T47D
  growth at 10 µM: 83%
SF-295
  growth at 10 µM: 98%
OVCAR-3
  growth at 10 µM: 78.2%
SNB-75
  growth at 10 µM: 78%
[7]
  inhibition: inactive
UACC-62
  growth at 10 µM: 67.6%
CCRF-CEM
  growth at 10 µM: 74%
A549
  growth at 10 µM: 94.6%
SK-MEL-2
  growth at 10 µM: 8.04%
HT-29
  growth at 10 µM: 103%
HCT-15
  growth at 10 µM: 64.6%
COLO 205
  growth at 10 µM: 90.6%
SN12C
  growth at 10 µM: 92%
MOLT-4
  growth at 10 µM: 116%
DU-145
  growth at 10 µM: 76%

## O=C1c2ccccc2C(=O)c2c1ccc1nccnc21
[1]
  residual activity: 26%
NCI/ADR-RES
  growth at 10 µM: 68%
NCI-H522
  growth at 10 µM: 24.1%
OVCAR-5
  growth at 10 µM: 107%
HCT-116
  growth at 10 µM: 53.3%
Malme-3M
  growth at 10 µM: 181%
HCC 2998
  growth at 10 µM: -7.15%
M14
  growth at 10 µM: 59.8%
U-251
  growth at 10 µM: 63.5%
TK-10
  growth at 10 µM: 127%
[2]
  viability at 10 µM: 13%
[3]
  residual activity: 105%
LOX IMVI
  growth at 10 µM: 44.2%
[4]
  viability at 100 µM: 6%
SK-MEL-28
  growth at 10 µM: 97.5%
SNB-19
  growth at 10 µM: 87.3%
HL-60(TB)
  growth at 10 µM: 102%
[5]
  viability at 1 µM: 98%
[6]
  growth at 10 µM: 76.8%
UO-31
  growth at 10 µM: 51.5%
OVCAR-8
  growth at 10 µM: 47.5%
OVCAR-4
  growth at 10 µM: 94.2%
SF-539
  growth at 10 µM: 40.7%
SF-268
  growth at 10 µM: 68%
EKVX
  growth at 10 µM: 82.6%
UACC-257
  growth at 10 µM: 91.1%
MDA-MB-231
  growth at 10 µM: 81.4%
A498
  growth at 10 µM: 98.8%
NCI-H226
  growth at 10 µM: 86.7%
T47D
  growth at 10 µM: 85.2%
SF-295
  growth at 10 µM: 80.8%
OVCAR-3
  growth at 10 µM: 71.7%
SNB-75
  growth at 10 µM: 105%
[7]
  inhibition: inactive
UACC-62
  growth at 10 µM: 90.5%
A549
  growth at 10 µM: 47.1%
SK-MEL-2
  growth at 10 µM: 6.66%
HT-29
  growth at 10 µM: 81.9%
HCT-15
  growth at 10 µM: 52.1%
COLO 205
  growth at 10 µM: 71.6%
SN12C
  growth at 10 µM: 64.7%
MOLT-4
  growth at 10 µM: 22.9%
DU-145
  growth at 10 µM: 93.3%
